Measured values pooled from the literature.
Compare with care: the assays were run in different laboratories.
Target: Substance-P receptor (TACR1, Homo sapiens, UniProt P25103)

SMILES | read-out | technique | concentration | inhibition [%]
CC(C)Cn1cnc2c(N)nc3ccccc3c21 | ligand displacement | radioligand | 10 µM | -8
COc1ccc(C(=O)NCc2cc(C(C)C)no2)cc1OC1CCN(C)CC1 | ligand displacement | radioligand | 10 µM | 22
C[C@H](C(=O)N[C@H]1COc2ccccc2[C@@H]1S(C)(=O)=O)c1ccc(F)cc1 | cell-free assay | – | 10 µM | 11
O=C(Nc1cccnn1)N1CCN([C@@H]2CCOc3cc(C(F)(F)F)ccc32)CC1 | ligand displacement | – | 20 µM | 38
CC(C)N1CCC[C@H]1CNC(=O)c1cn(C2CCCC2)c(=O)c2c1c1ccccc1n2C | ligand displacement | radioligand | 10 µM | 23
COc1ccc(S(=O)(=O)N2CCCCC2)cc1C | ligand displacement | radioligand | 10 µM | < 30
CCCCCCCCCCCC(=O)OC[C@@H](COP(=O)(O)OCCNC(=O)c1ccc(Cn2c(=O)[nH]c3c(N)nc(OCCOC)nc32)cc1)OC(=O)CCCCCCCCCCC | ligand displacement | radioligand | 10 µM | 23
CN(CCN1CCC(OC(=O)Nc2ccccc2-c2ccccc2)CC1)C(=O)c1ccc(CN2CCC(C(N)=O)CC2)cc1 | ligand displacement | radioligand | 1 µM | -6
c1ccc(C(NCCNC(c2ccccc2)c2ccccc2)c2ccccc2)cc1 | cell-free assay | – | 10 µM | 49
